Test results taken from ChEMBL document CHEMBL3272319, “Alkyl streptozotocin analogues with improved biological activities” (J Med Chem, 1976).

Key:
Mus musculus [1] = test: Toxicity in BDF1 mouse allografted with mouse L1210 cells assessed as mortality at 125 mg/kg, ip qd for 5 days; assay type: organism-based; parameters: dose 125 mg/kg, route intraperitoneal; details: in vivo, 120 h
In short: (§1)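 L1210 (1 × 10^5 cells) implanted into BDF1 mice, six per group; compound in saline ip once daily days 1-5; effect read as % increase in life span, ILS = [(treated life span/control life span) − 1] × 100.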

Micrococcus luteus = test: Antibacterial activity against Sarcina lutea ATCC 9341 assessed as growth inhibition after 18 hrs by broth dilution method; assay type: functional; details: ATCC 9341, 18 h
In short: (§2)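 Twofold serial dilutions in heart infusion broth. Inoculum was a 24-h heart infusion broth culture diluted 100-fold in physiological saline. Tubes incubated 30 °C for 18 h; the table footnote gives 32 °C for 24 h. MIC in µg/ml is the lowest level giving complete growth inhibition.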

[2] = Ratio of compound LD50 to streptozotocin LD50 for JCL-ICR mouse; assay type: ADME, organism-based; details: in vivo
Mus musculus [3] = test: Toxicity in ICR mouse allografted with mouse S180A assessed as mortality at 50 mg/kg, ip qd for 5 days; assay type: organism-based; parameters: dose 50 mg/kg, route intraperitoneal; details: in vivo, 120 h
In short: (§3)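 Ascites Sarcoma 180 (1 × 10^7 cells) implanted into ICR mice, six per group; compound in saline ip once daily days 1-5; sacrifice on day 7; total packed cell volume (ascites volume × PCV) compared with controls as T/C %; mortality recorded.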

Enterococcus faecalis = test: Antibacterial activity against Streptococcus faecalis ATCC 10541 assessed as growth inhibition after 18 hrs by broth dilution method; assay type: functional; details: ATCC 10541, 18 h; in short: as §2
Salmonella typhi = test: Antibacterial activity against Salmonella typhi IFM 3020 assessed as growth inhibition after 18 hrs by broth dilution method; assay type: functional, Salmonella enterica subsp. enterica serovar Typhi; details: Salmonella enterica, IFM 3020, 18 h
In short: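 Twofold serial dilutions in heart infusion broth; inoculum from 24 h heart infusion broth culture diluted 100-fold in physiological saline; tubes incubated 30 °C for 18 h; MIC (µg/ml) = lowest level giving complete growth inhibition.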

Rattus norvegicus = test: Diabetogenic activity in iv dosed Wistar rat assessed as increase in blood sugar level administered as single dose by glucose oxidase method; assay type: ADME, organism-based; details: in vivo
In short: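 Male Wistar rats, about 200 g, five per group, fasted 16 h. Single iv dose into the femoral vein in physiological saline, equimolar across compounds. Caudal-vein blood sampled at set times over 24 h. Sugar measured by glucose oxidase.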

Pseudomonas fluorescens = test: Antibacterial activity against Pseudomonas fluorescens NIHJ B-254 assessed as growth inhibition after 18 hrs by broth dilution method; assay type: functional; details: NIHJ B-254, 18 h; in short: as §2
Escherichia coli = test: Antibacterial activity against Escherichia coli NIHJ JC-2 assessed as growth inhibition after 18 hrs by broth dilution method; assay type: functional; details: NIHJ JC-2, 18 h; in short: as §2
L1210 [4] = test: Antitumor activity against mouse L1210 cells allografted in BDF1 mouse assessed as increase in host lifespan at 125 mg/kg, ip qd for 5 days relative to control; assay type: functional; details: 120 h, route intraperitoneal; in short: as §1
[5] = Antitumor activity against mouse S180A allografted in ICR mouse assessed as tumor growth at 50 mg/kg, ip qd for 5 days measured on day 7 relative to control; assay type: functional; details: route intraperitoneal
In short: (§4)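 Ascites Sarcoma 180 (1 × 10^7 cells) implanted into ICR mice, six animals per group. Five daily ip injections in saline (days 1–5). Sacrificed day 7. T/C % computed from total packed cell volume (ascites volume × PCV) vs controls. Grades: 100-66 = -, 65-41 = +, 40-11 = ++, 10-0 = +++.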

Mus musculus [6] = test: (§5) Acute toxicity in ip dosed JCL-ICR mouse assessed as animal death; assay type: organism-based; details: in vivo
In short: (§6)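 Groups of ten female JCL-ICR mice given single ip dose in physiological saline; deaths followed over 7 days; LD50 (and LD10) derived by Litchfield–Wilcoxon method.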

[7] = as §5; assay type: organism-based; details: JCL-ICR, in vivo; in short: as §6
Shigella sonnei = test: Antibacterial activity against Shigella sonnei assessed as growth inhibition after 18 hrs by broth dilution method; assay type: functional; in short: as §2
Bacillus subtilis = test: Antibacterial activity against Bacillus subtilis ATCC 6633 assessed as growth inhibition after 18 hrs by broth dilution method; assay type: functional; details: ATCC 6633, 18 h; in short: as §2
Proteus vulgaris = test: Antibacterial activity against Proteus vulgaris AHU 1469 assessed as growth inhibition after 18 hrs by broth dilution method; assay type: functional; details: AHU 1469, 18 h; in short: as §2
Staphylococcus aureus = test: Antibacterial activity against Staphylococcus aureus FDA 209P JC-1 assessed as growth inhibition after 18 hrs by broth dilution method; assay type: functional; details: FDA 209P JC-1, 18 h; in short: as §2
Klebsiella pneumoniae = test: Antibacterial activity against Klebsiella pneumoniae ATCC 10031 assessed as growth inhibition after 18 hrs by broth dilution method; assay type: functional; details: ATCC 10031, 18 h; in short: as §2
Mus musculus [8] = test: Ratio of compound LD10 to streptozotocin LD10 for JCL-ICR mouse; assay type: ADME, organism-based; details: in vivo
L1210 [9] = test: Antitumor activity against mouse L1210 cells allografted in BDF1 mouse assessed as increase in host lifespan at 50 mg/kg, ip qd for 5 days relative to control; assay type: functional; details: 120 h, route intraperitoneal; in short: as §1
[10] = Antitumor activity against mouse S180A allografted in ICR mouse assessed as tumor growth at 100 mg/kg, ip qd for 5 days measured on day 7 relative to control; assay type: functional; details: route intraperitoneal; in short: as §4
Mus musculus [11] = test: Toxicity in ICR mouse allografted with mouse S180A assessed as mortality at 100 mg/kg, ip qd for 5 days; assay type: organism-based; parameters: dose 100 mg/kg, route intraperitoneal; details: in vivo, 120 h; in short: as §3
Mus musculus [12] = test: Toxicity in BDF1 mouse allografted with mouse L1210 cells assessed as mortality at 50 mg/kg, ip qd for 5 days; assay type: organism-based; parameters: dose 50 mg/kg, route intraperitoneal; details: in vivo, 120 h; in short: as §1

Structure (SMILES) | MIC (Micrococcus luteus) [µg/mL] | selectivity ratio [2] | MIC (Enterococcus faecalis) [µg/mL] | MIC (Salmonella typhi) [µg/mL] | Activity (Rattus norvegicus) | MIC (Pseudomonas fluorescens) [µg/mL] | MIC (Escherichia coli) [µg/mL] | LD10 (Mus musculus [6]) [mg/kg] | LD50 [7] [mg/kg] | MIC (Shigella sonnei) [µg/mL] | MIC (Bacillus subtilis) [µg/mL] | MIC (Proteus vulgaris) [µg/mL] | MIC (Staphylococcus aureus) [µg/mL] | MIC (Klebsiella pneumoniae) [µg/mL] | Ratio (Mus musculus [8]) | other results
CCO[C@H]1O[C@H](CO)[C@@H](O)[C@H](O)[C@H]1NC(=O)N(C)N=O | > 1000 | 2 | > 1000 | > 1000 | Non-toxic | > 1000 | > 1000 | 2000 | 2050 | > 1000 | > 1000 | > 1000 | > 1000 | > 1000 | 2 | Activity (Mus musculus [1]): Non-toxic; Activity (Mus musculus [3]): Non-toxic; ILS at 125 mg/kg (L1210 [4]): 64%; T/C [5]: 38%
CCN(N=O)C(=O)N[C@H]1[C@H](OC)O[C@H](CO)[C@@H](O)[C@@H]1O | > 1000 | 2 | > 1000 | > 1000 | Non-toxic | > 1000 | > 1000 | 1380 | 1700 | > 1000 | > 1000 | > 1000 | > 1000 | > 1000 | 2 | ILS at 50 mg/kg (L1210 [9]): 14%; T/C [10]: 65%; Activity (Mus musculus [11]): Non-toxic; Activity (Mus musculus [12]): Non-toxic
